# Measured values as given in ChEMBL document CHEMBL4364272, “Discovery of a Lead Triphenylethanamine Cholesterol Ester Transfer Protein (CETP) Inhibitor” (ACS Med Chem Lett, 2019).
# Assays:
# [1] = Stability in mouse liver microsomes assessed as parent compound remaining at 50 uM preincubated for 5 to 7 mins followed by NADPH addition and measured 10 mins post-dose by LC-MS/MS; format: ADME, Microsome; conditions: read-out: Stability
# [2] = Stability in human liver microsomes assessed as parent compound remaining at 50 uM preincubated for 5 to 7 mins followed by NADPH addition and measured 10 mins post-dose by LC-MS/MS; format: ADME, Microsome; conditions: read-out: Stability
# [3] = molecular target: Voltage-gated inwardly rectifying potassium channel KCNH2 (Homo sapiens, UniProt Q12809); assay: Inhibition of human ERG expressed in HEK293 cells by flux assay
# [4] = molecular target: T1, Cholesteryl ester transfer protein (Homo sapiens, UniProt P11597); assay: Inhibition of human recombinant CETP assessed as reduction in [3H]CE/HDL transfer incubated for 4 hrs by scintillation proximity assay
# T1 sequence (P11597 whole entry): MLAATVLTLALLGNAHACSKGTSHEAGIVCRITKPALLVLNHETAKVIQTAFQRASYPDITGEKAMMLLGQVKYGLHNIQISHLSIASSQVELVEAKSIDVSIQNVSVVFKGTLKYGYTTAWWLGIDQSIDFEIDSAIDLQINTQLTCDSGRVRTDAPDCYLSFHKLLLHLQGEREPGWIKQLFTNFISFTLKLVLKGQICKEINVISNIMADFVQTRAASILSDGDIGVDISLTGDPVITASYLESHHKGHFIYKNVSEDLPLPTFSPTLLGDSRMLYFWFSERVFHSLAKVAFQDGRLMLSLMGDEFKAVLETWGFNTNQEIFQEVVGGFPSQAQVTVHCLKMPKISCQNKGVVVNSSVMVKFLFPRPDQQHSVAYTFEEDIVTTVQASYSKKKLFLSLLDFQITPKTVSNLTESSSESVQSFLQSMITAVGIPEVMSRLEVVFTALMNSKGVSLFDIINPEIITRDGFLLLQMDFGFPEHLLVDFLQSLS
# In short: (§1)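 CETP activity was measured by scintillation proximity assay and by human whole plasma assay. Each was run in duplicate at six concentrations, and the mean values were used to calculate IC50.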
# [5] = molecular target: T1, Cholesteryl ester transfer protein; assay: Inhibition of CETP in human whole plasma assessed as reduction in [3H]-CE/HDL transfer incubated for 2.5 hrs by topcount scintillation counting assay; format: cell-free; in short: as §1
# Voltage-gated inwardly rectifying potassium channel KCNH2, sequence (Q12809 whole entry): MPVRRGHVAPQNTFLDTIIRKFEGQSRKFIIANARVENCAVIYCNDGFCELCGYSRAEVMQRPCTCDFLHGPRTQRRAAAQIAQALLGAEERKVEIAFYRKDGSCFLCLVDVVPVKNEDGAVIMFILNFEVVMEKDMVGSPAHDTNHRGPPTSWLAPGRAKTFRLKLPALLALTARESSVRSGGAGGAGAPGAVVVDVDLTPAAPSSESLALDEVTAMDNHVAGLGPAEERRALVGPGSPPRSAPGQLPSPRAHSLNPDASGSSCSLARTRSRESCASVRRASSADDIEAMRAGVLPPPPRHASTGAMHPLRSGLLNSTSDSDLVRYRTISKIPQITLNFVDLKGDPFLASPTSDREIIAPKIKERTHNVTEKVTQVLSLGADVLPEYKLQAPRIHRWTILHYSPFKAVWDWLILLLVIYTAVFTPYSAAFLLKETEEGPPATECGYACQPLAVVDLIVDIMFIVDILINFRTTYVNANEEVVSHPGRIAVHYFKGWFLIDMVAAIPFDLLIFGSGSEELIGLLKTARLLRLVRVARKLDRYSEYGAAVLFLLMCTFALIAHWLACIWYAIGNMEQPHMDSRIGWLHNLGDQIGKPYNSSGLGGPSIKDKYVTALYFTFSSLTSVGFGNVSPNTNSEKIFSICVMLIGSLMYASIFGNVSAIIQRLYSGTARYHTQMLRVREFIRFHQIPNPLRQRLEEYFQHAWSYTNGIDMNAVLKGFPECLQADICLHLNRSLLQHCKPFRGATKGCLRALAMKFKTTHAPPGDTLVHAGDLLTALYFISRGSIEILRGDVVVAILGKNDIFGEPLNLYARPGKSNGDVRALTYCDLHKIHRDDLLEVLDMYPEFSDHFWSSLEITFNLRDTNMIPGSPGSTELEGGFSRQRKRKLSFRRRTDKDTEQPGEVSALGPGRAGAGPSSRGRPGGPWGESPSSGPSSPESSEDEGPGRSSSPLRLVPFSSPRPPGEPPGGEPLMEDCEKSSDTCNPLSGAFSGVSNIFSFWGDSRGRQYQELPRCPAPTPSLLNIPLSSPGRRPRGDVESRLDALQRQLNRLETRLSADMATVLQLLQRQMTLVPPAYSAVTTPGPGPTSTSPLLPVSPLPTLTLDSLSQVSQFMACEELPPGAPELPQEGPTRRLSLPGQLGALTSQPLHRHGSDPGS
Structure (SMILES),"remaining at 10 min, 50 µM [1] [%]","remaining at 10 min, 50 µM [2] [%]",IC50 [3] [nM],IC50 [4] [nM],IC50 [5] [nM],IC50 ([3]; hek293) [nM]
CN(C)C(C(=O)N[C@](Cc1ccccc1)(c1ccc(F)cc1)c1cc(F)cc(C(F)(F)F)c1)C(O)(C(F)(F)F)C(F)(F)F (some centres not stated),82,58,16000,3300,30000,
CC(C)(C)Oc1cc([C@@](Cc2ccccc2)(NC(=O)C(N)C(O)(C(F)(F)F)C(F)(F)F)c2cc(F)cc(OC(F)(F)C(F)F)c2)ccc1F (some centres not stated),100,100,,5,140,
CC(C)Oc1cc([C@@](Cc2ccccc2)(NCC(N)C(O)(C(F)(F)F)C(F)(F)F)c2cc(F)cc(OC(F)(F)C(F)F)c2)ccc1F (some centres not stated),68,81,> 80000,26,200,
CC(C)Oc1cc([C@@](Cc2ccccc2)(NC(=O)C(O)C(O)(C(F)(F)F)C(F)(F)F)c2cc(F)cc(OC(F)(F)C(F)F)c2)ccc1F (some centres not stated),100,89,,1,84,
CNC(C(=O)N[C@](Cc1ccccc1)(c1ccc(F)cc1)c1cc(F)cc(C(F)(F)F)c1)C(O)(C(F)(F)F)C(F)(F)F (some centres not stated),87,62,13000,140,6200,
NC(C(=O)N[C@](Cc1ccccc1)(c1ccc(F)cc1)c1cc(F)cc(C(F)(F)F)c1)C(O)(C(F)(F)F)C(F)(F)F (some centres not stated),72,100,> 80000,11,430,
CC(C)NC(C(=O)N[C@](Cc1ccccc1)(c1ccc(F)cc1)c1cc(F)cc(C(F)(F)F)c1)C(O)(C(F)(F)F)C(F)(F)F (some centres not stated),54,71,63000,230,7100,
O=C(CC(O)(C(F)(F)F)C(F)(F)F)N[C@@](Cc1ccccc1)(c1cc(F)cc(C(F)(F)F)c1)c1ccc(Cl)cn1,91,92,22000,120,3800,
CC(C)Oc1cc([C@@](Cc2ccccc2)(NC(=O)C(N)C(O)C(F)(F)F)c2cc(F)cc(OC(F)(F)C(F)F)c2)ccc1F (some centres not stated),16,2,,6,270,
NC(C(=O)N[C@@](Cc1ccccc1)(c1cc(F)cc(OC(F)(F)C(F)F)c1)c1ccc(Cl)cn1)C(O)(C(F)(F)F)C(F)(F)F (stereo in doubt; 9b),,,,80,940,> 80000
O=C(N[C@@](Cc1ccccc1)(c1cc(F)cc(C(F)(F)F)c1)c1ccc(Cl)cn1)C(O)C(O)(C(F)(F)F)C(F)(F)F (some centres not stated),,,,35,1400,
CC(C)Oc1cc([C@@](Cc2ccccc2)(NCC(O)C(O)(C(F)(F)F)C(F)(F)F)c2cc(F)cc(OC(F)(F)C(F)F)c2)ccc1F (some centres not stated),100,100,12000,5,58,
NC(C(=O)N[C@@](Cc1ccccc1)(c1cc(F)cc(OC(F)(F)C(F)F)c1)c1ccc(Cl)cn1)C(O)(C(F)(F)F)C(F)(F)F (stereo in doubt; 9a),100,100,> 80000,53,5900,
